These results are taken from ChEMBL document CHEMBL4765236, “Insights into the Antimicrobial Activity and Cytotoxicity of Engineered α-Helical Peptide Amphiphiles” (J Med Chem, 2016).

Calls of active or inactive are those of the source.

The subject of series [1] is Salmonella enteritidis. Kind of series: Antibacterial activity against Salmonella enteritidis CICC 21527 assessed as bacterial growth inhibition incubated for 18 to 24 hrs by microtiter broth dilution method. The class given is functional, Salmonella enterica subsp. enterica serovar Enteritidis. The settings on record: Salmonella enterica, time 18-24 hrs. A digest of the protocol: (§1)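 Log-phase cells (grown overnight at 37 °C, subcultured in MHB) diluted to 10^5 CFU/mL in MHB and mixed 1:1 with serial peptide dilutions prepared in 0.01% acetic acid/0.2% BSA. Incubated 37 °C for 18-24 h. MIC is the lowest concentration giving no growth by OD492. Reported as the average of 3-5 independent experiments.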

The subject of series [2] is Bacillus cereus. Kind of series: Antibacterial activity against Bacillus cereus CMCC 63301 assessed as bacterial growth inhibition incubated for 18 to 24 hrs by microtiter broth dilution method. The format is functional. The settings on record: time 18-24 hrs. A digest of the protocol:
as §1
A general note: Dilution methods test growth across graded concentrations, often in twofold steps.

For series [3], the system named is Staphylococcus aureus. Kind of series: Antibacterial activity against Staphylococcus aureus ATCC 29213 assessed as bacterial growth inhibition incubated for 18 to 24 hrs in presence of 2 mM CaCl2 by microtiter broth dilution method (reference value: 0.43 to > 71.5 uM). The class given is functional. The settings on record: time 18-24 hrs.
The test system of series [4] is Escherichia coli. Kind of series: Antibacterial activity against Escherichia coli O157:H7 CICC 21530 assessed as bacterial growth inhibition incubated for 18 to 24 hrs in presence of 4 mM FeCl3 by microtiter broth dilution method (reference value: 0.85 to > 71.5 uM). The class given is functional. The settings on record: time 18-24 hrs.
Series [5] deals with Staphylococcus aureus. Kind of series: Antibacterial activity against Staphylococcus aureus ATCC 29213 assessed as bacterial growth inhibition incubated for 18 to 24 hrs in presence of 6 mM NH4Cl by microtiter broth dilution method (reference value: 0.43 to > 71.5 uM). The class given is functional. The settings on record: time 18-24 hrs.
For series [6], the system named is Salmonella enterica. Kind of series: Antibacterial activity against Salmonella choleraesuis ATCC 13312 assessed as bacterial growth inhibition incubated for 18 to 24 hrs by broth dilution method. The class given is functional. The note with it: time 18-24 hrs. A digest of the protocol: (§2)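 Log-phase bacteria grown at 37 °C in MHB, diluted to 10^5 CFU/mL, mixed 1:1 with serial peptide dilutions (peptide diluted in 0.01% acetic acid, 0.2% BSA); 37 °C for 18-24 h. MIC read by OD492 as lowest concentration giving no growth; mean of 3-5 independent experiments.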

Series [7] deals with Erythrocyte. Kind of series: Hemolytic activity against human red blood cells assessed as concentration required to cause 10% hemoglobin release measured after 1 hr by microplate reader analysis. The class given is ADME, cell-based. A digest of the protocol: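 Fresh heparinized human RBCs washed three times in 10 mM PBS pH 7.4 and resuspended to about 1% (v/v) (5.4 × 10^8 cells/mL). Mixed 1:1 with peptide in PBS for 1 h at 37 °C, then centrifuged. Supernatant hemoglobin read at A540. PBS set as 0% and 0.1% Triton X-100 as 100% hemolysis. MHC is the concentration causing 10% hemolysis.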

The test system of series [8] is Cell membrane. Kind of series: Induction of cell membrane depolarization in Escherichia coli O157:H7 CICC 21530 assessed as increase in fluorescence intensity at 0.5 to 2 times MIC preincubated for 90 mins followed by KCl addition and measured after 15 to 30 mins by DiSC3-5 staining based fluorescence spectroscopic technique. The format is subcellular. The note with it: time 105-120 min.

The nature of series [9]: Therapeutic index, ratio of MHC10 for human RBC to geometric mean of peptide MIC for Escherichia coli O157:H7 CICC 21530. The settings on record: human red blood cells (RBC), pooled result: one value given for 11 cell lines, strains, targets or settings, read-out: TI. The format is toxicity. A digest of the protocol:
(§3)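 Therapeutic index = MHC (peptide concentration giving 10% hemolysis of human RBCs, 1 h, 37 °C, A540) divided by geometric mean of MICs from broth microdilution (10^5 CFU/mL in MHB, 37 °C, 18-24 h, OD492).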

Series [10] deals with Pseudomonas fluorescens. Kind of series: Antibacterial activity against Pseudomonas fluorescens CICC 21620 assessed as bacterial growth inhibition incubated for 18 to 24 hrs by microtiter broth dilution method. The class given is functional. The settings on record: time 18-24 hrs. In short, it runs like this: as §1
Series [11] relates to Staphylococcus aureus. Kind of series: Antibacterial activity against Staphylococcus aureus ATCC 29213 assessed as bacterial growth inhibition incubated for 18 to 24 hrs in presence of […] by microtiter broth dilution method (reference value: 0.43 to > 71.5 uM). The class given is functional. The settings on record: time 18-24 hrs.
The test system of series [12] is Escherichia coli. Kind of series: Antibacterial activity against Escherichia coli ATCC 35150 assessed as bacterial growth inhibition incubated for 18 to 24 hrs by microtiter broth dilution method. The settings on record: time 18-24 hrs. The format is functional. In short, it runs like this: as §1
For series [13], the system named is Salmonella paratyphi. Kind of series: Antibacterial activity against Salmonella paratyphi C CICC 21512 assessed as bacterial growth inhibition incubated for 18 to 24 hrs by microtiter broth dilution method. The class given is functional. The settings on record: Salmonella enterica, time 18-24 hrs. In short, it runs like this: as §2
Series [14] can be described thus: Therapeutic index, ratio of MHC10 for human RBC to geometric mean of peptide MIC for Staphylococcus aureus ATCC 29213. The format is toxicity. The note with it: human red blood cells (RBC), pooled result: one value given for 9 cell lines, strains, targets or settings, read-out: TI. In short, it runs like this:
as §3

Series [15] concerns Listeria monocytogenes. Kind of series: Antibacterial activity against Listeria monocytogenes CICC 21662 assessed as bacterial growth inhibition incubated for 18 to 24 hrs by microtiter broth dilution method. The format is functional. The note with it: time 18-24 hrs. In short, it runs like this: as §1
The test system of series [16] is Escherichia coli. Kind of series: Antibacterial activity against Escherichia coli O157:H7 CICC 21530 assessed as bacterial growth inhibition incubated for 18 to 24 hrs in presence of 4.5 mM KCl by microtiter broth dilution method (reference value: 0.85 to > 71.5 uM). The format is functional. The note with it: time 18-24 hrs.
The subject of series [17] is Cell membrane. Kind of series: Induction of inner membrane permeabilization in Escherichia coli O157:H7 CICC 21530 assessed as cytoplasmic beta-galactosidase release at 1 times MIC using ONPG as substrate by […]. The class given is subcellular.
The test system of series [18] is RAW264.7. Kind of series: Antiinflammatory activity against mouse RAW264.7 cells assessed as inhibition of LPS-induced nitric oxide production measured after 24 hrs by Griess reagent based ELISA. The format is functional, cell-based. The note with it: dose 0.5-64 µM. A digest of the protocol: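 RAW264.7 cells plated at 1-2 × 10^5 cells/mL and stimulated with 500 ng/mL LPS with or without peptide (0.5-64 µM) for 24 h at 37 °C. Controls were untreated cells and LPS alone. TNF-α in the supernatant measured by ELISA. NO measured by Griess reagent (1% sulfanilamide, 0.1% naphthylethylenediamine, 5% phosphoric acid).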

In series [19] the test system is Staphylococcus aureus. Kind of series: Bactericidal activity against Staphylococcus aureus ATCC 29213 assessed as bacterial killing at 1 times MIC by time kill assay. The class given is functional, organism-based. The settings on record: time 1085.0 min, TDE = time-dependent effect. In short, it runs like this: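 Log-phase S. aureus 29213 exposed to peptide at 1 × MIC in 10 mM PBS pH 7.4 at 37 °C for 0-90 min. Aliquots taken at fixed intervals, diluted and plated on nutrient agar, and colonies counted after 18 h at 37 °C. Average of three independent assays.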

Series [20] deals with Candida albicans. Kind of series: Antifungal activity against Candida albicans ATCC 10231 assessed as fungal growth inhibition incubated for 18 to 24 hrs by microtiter broth dilution method. The class given is functional. The note with it: time 18-24 hrs. A digest of the protocol: as §1
Series [21] has as its system Staphylococcus aureus. Kind of series: Antibacterial activity against Staphylococcus aureus ATCC 29213 assessed as bacterial growth inhibition incubated for 18 to 24 hrs in presence of 150 mM NaCl by microtiter broth dilution method (reference value: 0.43 to > 71.5 uM). The class given is functional. The note with it: time 18-24 hrs.
Series [22] has as its system Escherichia coli. Kind of series: Antibacterial activity against Escherichia coli O157:H7 CICC 21530 assessed as bacterial growth inhibition incubated for 18 to 24 hrs in presence of 2 mM CaCl2 by microtiter broth dilution method (reference value: 0.85 to > 71.5 uM). The class given is functional. The settings on record: time 18-24 hrs.
Series [23] has as its system Staphylococcus aureus. Kind of series: Antibacterial activity against methicillin resistant Staphylococcus aureus ATCC 43300 assessed as bacterial growth inhibition incubated for 18 to 24 hrs by microtiter broth dilution method. The settings on record: time 18-24 hrs. The format is functional. A digest of the protocol:
as §2

In general, MIC refers to the smallest concentration in the dilution series that meets the test's criterion for growth inhibition.

Turning to H-WLRAFRRLVRRLARGLRR-NH2, the MIC was 6.81 µM in [1]; 0.85 µM in series [2]; 0.43 µM in series [3]; 6.81 µM in series [4]; 0.43 µM in series [5]; 1.7 µM in series [6]. Besides, the MIC in series [10] is 0.43 µM; in series [11], 55 µM; in series [12], 1.7 µM; in [13], 0.43 µM; in series [15] it was 0.21 µM; in series [16] it was 0.85 µM. Further, the MIC was determined as 3.4 µM in [20], 1.7 µM in series [21], 3.4 µM in [22] and 0.85 µM in [23]. Moreover, the MHC10 in series [7] stood at 27.22 µM. In addition, the outcome in [8] and in series [17] was Active. Besides, the selectivity ratio came out at 20.5 in series [9] and 59.1 in series [14]. The Activity result in [18] was “Dose-dependent effect”; in series [19] it was “Tde”.

Consider H-WLRAFRRLVRRLARLLRR-NH2, for which the minimal inhibitory concentration (MIC) in [1] is > 53.2 µM; in series [2] it was 53.2 µM; in series [3], 13.3 µM; in series [4] it was > 53.2 µM; in [5] it was 1.66 µM; in [6] it was 13.3 µM. Also, the MIC was 53.2 µM in series [10]; > 53.2 µM in [11]; 26.6 µM in [12]; 6.65 µM in series [13]; 3.32 µM in series [15]; 1.66 µM in series [16]. Further, the MIC in series [20] was 26.6 µM; in [21], 26.6 µM; in [22], > 53.2 µM; in series [23] it was 3.32 µM. Moreover, the MHC10 in series [7] was 53.18 µM. Moreover, the result in series [8] was Active. Also, the selectivity ratio in [9] was 4.83; in series [14], 5.88. Also, the result in [17] was inactive. The Activity result in series [18] is “Dose-dependent effect”; in series [19], “Tde”.
